Activity calls are given as the source filed them.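 Rule for the calls, unless noted: active = inhibition above 20% together with a positive visual image hit; inconclusive = visual image hit but inhibition not above 20%; inactive = no visual image hit.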
Experiments:
[1] = inhibitors of TNFa-induced NFkB p65 translocation, primary screen, imaging, HUVEC, MLSMR starter and 10KST1 sets (AID 438); conditions: HUVEC TNFa-induced p65 nuclear translocation; cell count: measured here: nuclei count (cytotoxicity indicator), at 2.08 µM; inhibition: at 2 µM, stronger effect = higher value, 0% TNFa-plus-vehicle, 100% no-TNFa wells;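 note: compound added about 3h40 before a 20 min TNFalpha stimulation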;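 for inhibition: signal is the nuclear over cytoplasmic p65 intensity ratio per well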
[2] = inhibitors of mutant huntingtin aggregation, primary screen, imaging, exon1htt(103Q)mCFP cells, high-content imaging (AID 483;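 active = visual image review flags a hit and inhibition of aggregation exceeds 20%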;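 note: compound exposure lasted 3 days before fixation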;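 for nuclei count: percent of the per-plate median nuclei count of sample wells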); conditions: exon1htt(103Q)mCFP cell line, aggregate imaging, at 2 µM; inhibition of aggregation: stronger effect = higher value; nuclei count: measured here: cell count, toxicity
[3] = inhibitors of E-selectin induction by TNFa, primary screen, imaging, HUVEC, immunofluorescence, MLSMR starter and 10KST1 sets (AID 487;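 active = visually confirmed hit in the image check and inhibition above 20%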;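 for inhibition: signal is fraction of cell area covered by stained E-selectin grains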;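 for nuclei count: 100% = median nuclei count of all wells on the same plate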); conditions: HUVEC TNFalpha-induced E-selectin immunofluorescence imaging, at 2 µM; inhibition: stronger effect = higher value; nuclei count: measured here: cell number, toxicity
[4] = molecular target: Voltage-gated potassium channel subunit beta-2 (Rattus norvegicus) (UniProt P62483); experiment: KvBeta enzyme negative modulators, primary screen, biochemical, NADPH fluorescence (AID 622;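 active = fluorescence slope higher than the sample average by over 3 SD, cut at about -0.22 in these data, passing the limit was not always enough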;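 note: slope of raw intensity against log time taken from 70 to 1610 s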); conditions: recombinant KvBeta, 4-cyanobenzaldehyde reduction, at 10 µM, stronger effect = higher value
[5] = molecular target: Voltage-gated potassium channel subunit beta-2 (Rattus norvegicus) (UniProt P62483); experiment: KvBeta positive modulators, primary screen, biochemical, NADPH fluorescence (AID 623;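 active = NADPH fluorescence slope more negative than the mean of all samples by about 3 SD, 99.7% confidence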;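 note: fluorescence intensity change per second fitted from 20 to 320 s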); conditions: Recombinant KvBeta, NADPH fluorescence decrease slope, 10 min; at 10 µM; stronger effect = lower value
[6] = molecular target: Muscarinic acetylcholine receptor M4 (Homo sapiens) (UniProt P08173); experiment: compounds altering M4/GIRK thallium flux, either direction, primary screen, M4 allosteric agonist project, cell-based, HEK293 M4/GIRK, BTC-AM (AID 625;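 active = fluorescence slope after compound addition differing from the mean of all tested samples at 99.7% confidence, mostly higher but some lower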;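 note: thallium influx through GIRK channels coupled to M4 in HEK293 cells with BTC-AM dye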); conditions: at 10 µM, actives lie on both sides
How it was run: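 Assay system: HEK293 cells with M4 receptor and GIRK channels / Controls: carbachol and DMSO controls / Schedule: 1 h dye loading, 2 min kinetic read / Technique: kinetic fluorescence with BTC-AM dye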

[7] = inhibitors of Sendai virus-induced IRF3 signaling, primary screen, TLR/RLR signaling modifier project, cell-based, Sendai virus stimulus, luciferase, 10K MLSCN set (AID 602276;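 active = inhibition at or above 50% at 10 µM; inactive = inhibition below 50%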;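 note: firefly luciferase from ISG56 promoter only with Renilla not read in this screen; 0% = Sendai virus plus DMSO and 100% = medium plus DMSO without virus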); conditions: HEK293 RL24 IRF3 luciferase reporter, at 10 µM, stronger effect = higher value
[8] = inhibitors of poly I:C-induced TLR3 signaling, primary screen, cell-based, poly I:C stimulus, luciferase, 10K MLSCN set (AID 602277;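 active = inhibition of the reporter signal at or above 50%; inactive = inhibition below 50%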); conditions: HEK293-TLR3 RL24 IRF3 luciferase reporter, at 10 µM, stronger effect = higher value

Chain of Voltage-gated potassium channel subunit beta-2 (Rattus norvegicus) (P62483 whole entry, looked up): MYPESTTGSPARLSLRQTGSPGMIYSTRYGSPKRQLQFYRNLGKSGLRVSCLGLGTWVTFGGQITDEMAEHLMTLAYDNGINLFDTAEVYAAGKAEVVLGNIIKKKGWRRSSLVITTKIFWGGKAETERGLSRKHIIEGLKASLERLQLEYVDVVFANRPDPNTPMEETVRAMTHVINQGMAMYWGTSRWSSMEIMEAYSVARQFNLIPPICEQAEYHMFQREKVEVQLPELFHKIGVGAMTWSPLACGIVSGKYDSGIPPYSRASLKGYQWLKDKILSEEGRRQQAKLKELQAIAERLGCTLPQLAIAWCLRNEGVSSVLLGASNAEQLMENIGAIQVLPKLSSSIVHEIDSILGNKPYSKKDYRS
Chain of Muscarinic acetylcholine receptor M4 (Homo sapiens) (P08173 whole entry, looked up): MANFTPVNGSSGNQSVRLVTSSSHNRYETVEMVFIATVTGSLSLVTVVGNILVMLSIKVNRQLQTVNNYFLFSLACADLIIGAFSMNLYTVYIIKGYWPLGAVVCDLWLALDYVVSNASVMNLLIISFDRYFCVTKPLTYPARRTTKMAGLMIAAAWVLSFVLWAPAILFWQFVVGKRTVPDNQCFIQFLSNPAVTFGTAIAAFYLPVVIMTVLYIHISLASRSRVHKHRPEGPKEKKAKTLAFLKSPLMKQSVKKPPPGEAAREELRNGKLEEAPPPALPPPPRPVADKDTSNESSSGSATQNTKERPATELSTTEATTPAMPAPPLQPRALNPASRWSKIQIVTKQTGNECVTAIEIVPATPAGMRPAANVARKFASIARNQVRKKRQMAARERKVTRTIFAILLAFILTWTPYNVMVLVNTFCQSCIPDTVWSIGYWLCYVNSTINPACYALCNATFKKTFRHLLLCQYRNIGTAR

| Structure (SMILES) | cell count [1] | inhibition [1] | inhibition of aggregation [2] | nuclei count [2] [%] | inhibition [3] | nuclei count [3] [%] | fluorescence slope [4] | NADPH fluorescence slope [5] | fluorescence slope [6] | inhibition [7] | inhibition [8] |
| --- | --- | --- | --- | --- | --- | --- | --- | --- | --- | --- | --- |
| O=c1[nH]c2c(s1)C(c1ccco1)C1C3CCC(C3)C1S2 (stereo not drawn) | 220 | 9.2% (inactive) | 12.3% (inactive) | 89.5 | -32.2% (inactive) | 108 | -0.574 (inactive) | -4.2e-05 (inactive) | 0.00506 (inactive) | 12.1% (inactive) | 26.3% (inactive) |
| CN(Cc1ccccc1)Cc1nc2c([nH]1)c(=O)[nH]c(=O)n2C | 276 | 12.9% (inactive) | -1.6% (inactive) | 96 | 69.5% (active) | 91.4 | -0.371 (inactive) | -0.000115 (inactive) | 0.0061 (inactive) | 7.51% (inactive) | 14.7% (inactive) |
| COCc1cc(C)c2c(N)c(C#N)sc2n1 | 549 | 2.2% (inactive) | -26% (inactive) | 60.8 | 22.2% (inactive) | 108 | -0.324 (inactive) | 2.3e-06 (inactive) | 0.00504 (inactive) | -19.7% (inactive) | -33.5% (inactive) |
| Cc1ccccc1NC(=O)c1ccc(NC(=O)c2ccco2)cc1 | 423 | -1% (inactive) | 10.9% (inactive) | 116 | -30.5% (inactive) | 113 | -0.462 (inactive) | -2.6e-05 (inactive) | 0.00647 (inactive) | -7.81% (inactive) | -35.1% (inactive) |
| COc1ccc(CCNS(=O)(=O)c2ccc3c(c2)OCCO3)cc1 | 361 | 4.2% (inactive) | 2.3% (inactive) | 102 | 33.5% (inactive) | 106 | -0.466 (inactive) | -3.5e-05 (inactive) | 0.00491 (inactive) | 14.6% (inactive) | 16.5% (inactive) |
| COC(=O)Nc1ccc(S(=O)(=O)N2CCN(c3ccc(F)cc3)CC2)cc1 | 381 | -3.7% (inactive) | 12.1% (inactive) | 100 | -124% (inactive) | 123 | -0.564 (inactive) | -0.000131 (inactive) | 0.00356 (inactive) | 6.88% (inactive) | 13.6% (inactive) |
| CC(C)c1ccc(-c2nc(N3CCCCC3)[nH]c(=O)c2C#N)cc1 | 459 | -4.5% (inactive) | -12% (inactive) | 102 | -48.9% (inactive) | 107 | -0.478 (inactive) | -3.9e-06 (inactive) | 0.00632 (inactive) | -5% (inactive) | -1.05% (inactive) |
| CCOC(=O)Nc1cc(OCC)c(NC(=O)C2CC2)cc1OCC | 589 | -12.9% (inactive) | -15% (inactive) | 117 | -52.7% (inactive) | 119 | -0.439 (inactive) | -4.7e-05 (inactive) | 0.00711 (inactive) | 3.59% (inactive) | 11.8% (inactive) |
| C=C(C)Cn1c(SCC)nc2ccccc2c1=O | 399 | -5% (inactive) | 13.5% (inactive) | 98.7 | -26.7% (inactive) | 94.5 | -0.454 (inactive) | -0.000357 (inactive) | 0.0055 (inactive) | 9.69% (inactive) | 22.7% (inactive) |
| CCC1Oc2ccccc2N(CC(=O)Nc2ccc(OC)cc2OC)C1=O (stereo not drawn) | 726 | 44.3% (active) | -17.4% (inactive) | 117 | -57% (inactive) | 127 | -0.533 (inactive) | -0.000132 (inactive) | 0.00464 (inactive) | -2.59% (inactive) | 4.28% (inactive) |
| C=CCNC(=O)CNS(=O)(=O)c1ccc(F)cc1 | 443 | -2.6% (inactive) | 11.8% (inactive) | 73.9 | 36.9% (inactive) | 88 | -0.592 (inactive) | 1e-05 (inactive) | 0.00626 (inactive) | 19.3% (inactive) | 45.8% (inactive) |
| CCN(CC)C(=O)Oc1ccccc1NC(C)=O | 366 | -3.9% (inactive) | 17.2% (inactive) | 85.8 | -63.5% (inactive) | 121 | -0.221 (inactive) | 2.5e-07 (inactive) | 0.00764 (inactive) | 20.6% (inactive) | 13.2% (inactive) |
| CCOC(=O)C(CC)(CCC(=O)O)c1csc(N)n1 (stereo not drawn) | 518 | 9.6% (inactive) | -2.8% (inactive) | 91.6 | 14.4% (inactive) | 98.1 | -0.518 (inactive) | -3.9e-05 (inactive) | 0.00527 (inactive) | 13.6% (inactive) | 18% (inactive) |
| CCN(CC)S(=O)(=O)c1ccc2oc(C(=O)O)c(C)c2c1 | 335 | 12.8% (inactive) | 39.6% (inactive) | 85.6 | -89.3% (inactive) | 104 | -0.473 (inactive) | 0.000115 (inactive) | 0.00522 (inactive) | 5.96% (inactive) | 11.9% (inactive) |
| Cc1ccc(NCc2nnc(SCC(=O)N3CCCCC3)n2CC2CCCO2)c(C)c1 (stereo not drawn) | 484 | 3.6% (inactive) | -7.9% (inactive) | 95.1 | -63.1% (inactive) | 109 | -0.534 (inactive) | -1.9e-05 (inactive) | 0.00508 (inactive) | 20.5% (inactive) | 25.6% (inactive) |
| O=C(CN1C(=O)c2cccc3cccc1c23)Nc1ccccc1C(=O)NCc1ccco1 | 584 | -29.6% (inactive) | -3.5% (inactive) | 98.7 | -37.6% (inactive) | 105 | -0.0129 (inactive) | -5.3e-06 (inactive) | 0.00606 (inactive) | 8.08% (inactive) | 13.4% (inactive) |
| Cc1noc(C)c1COc1cccc(C(=O)Oc2ccc3c(c2)OCO3)c1 | 329 | -9.6% (inactive) | 4.3% (inactive) | 80.2 | 1.2% (inactive) | 100 | -0.567 (inactive) | -2.5e-05 (inactive) | 0.00685 (inactive) | 8.11% (inactive) | 15.8% (inactive) |
| COc1ccccc1-c1c(C)nn2c(N3CCC4(CC3)OCCO4)cc(C)nc12 | 540 | -2.1% (inactive) | -9.7% (inactive) | 91.2 | -42.2% (inactive) | 111 | -0.545 (inactive) | -4.6e-05 (inactive) | 0.00547 (inactive) | 13.5% (inactive) | 12.2% (inactive) |
| O=C(CSc1nc2ccccc2o1)N1CCN(c2ccc(Cl)cc2)CC1 | 301 | -0.5% (inactive) | -13.9% (inactive) | 117 | -47% (inactive) | 124 | -0.576 (inactive) | -3.9e-05 (inactive) | 0.00749 (inactive) | 16.8% (inactive) | 7.29% (inactive) |
| CCOCC(=O)Nc1nc2ccc(OC)cc2s1 | 411 | 2.9% (inactive) | -11.8% (inactive) | 102 | -85.2% (inactive) | 127 | -0.522 (inactive) | -0.000124 (inactive) | 0.00427 (inactive) | -34.1% (inactive) | -111% (inactive) |
| Cn1c(=O)cc(SCC(=O)N2CCOCC2)c2ccc(Cl)cc21 | 442 | -3.9% (inactive) | -3.2% (inactive) | 89.4 | 52.1% (inactive) | 92.6 | -0.557 (inactive) | -5.8e-05 (inactive) | 0.00569 (inactive) | 15% (inactive) | 23.4% (inactive) |
| CCOC(=O)c1sc2ncn(/N=C/N(C)C)c(=O)c2c1C | 415 | -2.7% (inactive) | 40.3% (active) | 72.6 | 20.9% (inactive) | 85.9 | -0.385 (inactive) | 6.4e-06 (inactive) | 0.00524 (inactive) | 5.64% (inactive) | 6.76% (inactive) |
| CCCCn1c(SCC(=O)c2ccc3c(c2)OCCO3)nnc1-c1ccco1 | 528 | -12.7% (inactive) | -5.2% (inactive) | 108 | 15.4% (inactive) | 110 | -0.483 (inactive) | 0.00011 (inactive) | 0.00599 (inactive) | 6.03% (inactive) | 12.4% (inactive) |
| O=C(CSc1nc2ccc(Cl)cc2[nH]1)NCc1ccco1 | 273 | 17.8% (inactive) | -10.2% (inactive) | 109 | -3.9% (inactive) | 109 | -0.611 (inactive) | 1.5e-05 (inactive) | 0.00642 (inactive) | 17.9% (inactive) | 20.8% (inactive) |
| CC1CCc2nc(NC(=O)CN3CCN(Cc4ccc5c(c4)OCO5)CC3)sc2C1 (stereo not drawn) | 641 | -9.3% (inactive) | 2% (inactive) | 100 | -24.4% (inactive) | 97.3 | -0.544 (inactive) | -6.2e-05 (inactive) | 0.00492 (inactive) | 11.9% (inactive) | 10.6% (inactive) |
| COc1ccccc1CN1CC(C(=O)N2CCN(c3ccc(F)cc3)CC2)CC1=O (stereo not drawn) | 400 | 72.8% (active) | -14.7% (inactive) | 101 | -19.6% (inactive) | 106 | -0.583 (inactive) | -4.4e-05 (inactive) | 0.00225 (inactive) | 16.3% (inactive) | 7.05% (inactive) |
| COC(=O)Cn1c2c(c3cc(C)ccc31)CCCC2 | 640 | -9.9% (inactive) | 23.1% (inactive) | 91.1 | -28.6% (inactive) | 111 | -0.523 (inactive) | -0.000167 (inactive) | 0.00431 (inactive) | 18.4% (inactive) | 21.6% (inactive) |
| COc1ccccc1-n1cnnc1SCC(=O)c1ccc[nH]1 | 544 | 6.1% (inactive) | 6.1% (inactive) | 96.8 | 17.5% (inactive) | 77.8 | -0.532 (inactive) | -4.3e-05 (inactive) | 0.00668 (inactive) | 9.86% (inactive) | 10.8% (inactive) |

From PubChem BioAssay
